Tested on: U2OS
Assay: Multiplex assay against U2OS
Type: toxicity, cell-based
Settings: human
How it was run: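 Cells were classed with CellPathfinder machine-learning gating, first as Hoechst high-intensity objects or normal cells, then (normal cells) as healthy, pyknosed or fragmented nuclei, and finally (pyknosed cells) as mitotic or apoptotic. Staining of live cells at seeding used Hoechst33342, BioTracker Green Microtubule Cytoskeleton Dye, MitoTracker Red and Annexin V Alexa Fluor 680, with imaging on a CQ1 microscope at 37°C and 5% CO2 after compound addition. Tubulin, mitochondrial-mass and membrane-permeability phenotypes are per cents of healthy-nucleus cells.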

[1] = 12 h, 1 µM, compound concentration 1 uM, replicate 1
[2] = 12 h, 1 µM, compound concentration 1 uM, replicate 2
[3] = 12 h, 10 µM, compound concentration 10 uM, replicate 1
[4] = 12 h, 10 µM, compound concentration 10 uM, replicate 2
[5] = 24 h, 1 µM, compound concentration 1 uM, replicate 1
[6] = 24 h, 1 µM, compound concentration 1 uM, replicate 2
[7] = 24 h, 10 µM, compound concentration 10 uM, replicate 1
[8] = 24 h, 10 µM, compound concentration 10 uM, replicate 2

Q: Which results are given for `C=CC(=O)Nc1ccc2[nH]c(=O)n(C3CCN(Cc4ccc(-c5nc6cc[nH]c(=O)c6cc5-c5ccccc5)cc4)CC3)c2c1` [Borussertib]?
A: Population Apoptotic (%) [1]: 25%; Population Fragmented Nuclei (%) [1]: 5%; Population Healthy Nuclei (%) [1]: 91%; Population Hoechst High Intensity Objects (%) [1]: 3%; Population Membrane Permeable-Phenotype (%) [1]: 12%; Population Mitochondria Different-Phenotype (%) [1]: 35%; Population Mitotic Cells (%) [1]: 75%; Population Normal (%) [1]: 96%; Population Pyknosed Nuclei (%) [1]: 2%; Population Tubulin-Different-Phenotype (%) [1]: 29%; Total Cell Count [1]: 158; Population Apoptotic (%) [2]: 28%; Population Healthy Nuclei (%) [2]: 87%; Population Hoechst High Intensity Objects (%) [2]: 14%; Population Membrane Permeable-Phenotype (%) [2]: 11%; Population Mitochondria Different-Phenotype (%) [2]: 21%; Population Mitotic Cells (%) [2]: 71%; Population Normal (%) [2]: 85%; Population Pyknosed Nuclei (%) [2]: 6%; Population Tubulin-Different-Phenotype (%) [2]: 23%; Total Cell Count [2]: 124; Population Apoptotic (%) [3]: 54%; Population Fragmented Nuclei (%) [3]: 2%; Population Healthy Nuclei (%) [3]: 84%; Population Hoechst High Intensity Objects (%) [3]: 4%; Population Membrane Permeable-Phenotype (%) [3]: 24%; Population Mitochondria Different-Phenotype (%) [3]: 18%; Population Mitotic Cells (%) [3]: 45%; Population Normal (%) [3]: 95%; Population Pyknosed Nuclei (%) [3]: 13%; Population Tubulin-Different-Phenotype (%) [3]: 38%; Total Cell Count [3]: 190; Population Apoptotic (%) [4]: 60%; Population Fragmented Nuclei (%) [4]: 6%; Population Healthy Nuclei (%) [4]: 77%; Population Hoechst High Intensity Objects (%) [4]: 8%; Population Membrane Permeable-Phenotype (%) [4]: 33%; Population Mitochondria Different-Phenotype (%) [4]: 28%; Population Mitotic Cells (%) [4]: 40%; Population Normal (%) [4]: 91%; Population Pyknosed Nuclei (%) [4]: 15%; Population Tubulin-Different-Phenotype (%) [4]: 32%; Total Cell Count [4]: 104; Population Apoptotic (%) [5]: 36%; Population Fragmented Nuclei (%) [5]: 1%; Population Healthy Nuclei (%) [5]: 93%; Population Hoechst High Intensity Objects (%) [5]: 2%; Population Membrane Permeable-Phenotype (%) [5]: 8%; Population Mitochondria Different-Phenotype (%) [5]: 22%; Population Mitotic Cells (%) [5]: 63%; Population Normal (%) [5]: 97%; Population Pyknosed Nuclei (%) [5]: 5%; Population Tubulin-Different-Phenotype (%) [5]: 34%; Total Cell Count [5]: 220; Population Apoptotic (%) [6]: 37%; Population Fragmented Nuclei (%) [6]: 9%; Population Healthy Nuclei (%) [6]: 84%; Population Hoechst High Intensity Objects (%) [6]: 7%; Population Membrane Permeable-Phenotype (%) [6]: 10%; Population Mitochondria Different-Phenotype (%) [6]: 29%; Population Mitotic Cells (%) [6]: 62%; Population Normal (%) [6]: 92%; Population Pyknosed Nuclei (%) [6]: 6%; Population Tubulin-Different-Phenotype (%) [6]: 28%; Total Cell Count [6]: 137; Population Apoptotic (%) [7]: 66%; Population Fragmented Nuclei (%) [7]: 6%; Population Healthy Nuclei (%) [7]: 85%; Population Hoechst High Intensity Objects (%) [7]: 2%; Population Membrane Permeable-Phenotype (%) [7]: 13%; Population Mitochondria Different-Phenotype (%) [7]: 19%; Population Mitotic Cells (%) [7]: 33%; Population Normal (%) [7]: 97%; Population Pyknosed Nuclei (%) [7]: 7%; Population Tubulin-Different-Phenotype (%) [7]: 26%; Total Cell Count [7]: 238; Population Apoptotic (%) [8]: 83%; Population Fragmented Nuclei (%) [8]: 12%; Population Healthy Nuclei (%) [8]: 76%; Population Hoechst High Intensity Objects (%) [8]: 13%; Population Membrane Permeable-Phenotype (%) [8]: 21%; Population Mitochondria Different-Phenotype (%) [8]: 28%; Population Mitotic Cells (%) [8]: 16%; Population Normal (%) [8]: 86%; Population Pyknosed Nuclei (%) [8]: 11%; Population Tubulin-Different-Phenotype (%) [8]: 22%; Total Cell Count [8]: 121
